The values that follow come from the EternaBench riboswitch data.

Data set [1] deals with MS2 coat protein. Kind of data set: apparent Kd, MS2 coat protein; higher = weaker binding; RNA-MaP array. The gist of the method:
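The designed RNAs, transcribed from sequenced DNA templates on an Illumina sequencing chip, were incubated with fluorescently labeled MS2 coat protein at room temperature. Protein ranged from 1.5 nM to 3 μM, with 0.8–1.5 h incubation at the lowest and 10–20 min at the highest concentrations, in Tris-HCl pH 7.5 buffer with KCl, MgCl2, BSA, DTT, tRNA and Tween20, with or without input ligand. The median of per-cluster binding-curve fits gives the apparent Kd, and designs measured on fewer than 10 clusters were excluded.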

The test system of data set [2] is MS2 coat protein. Kind of data set: apparent Kd, MS2 coat protein; higher = weaker binding; RNA-MaP array; FMN 200 µM where present. Summed up: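 The apparent Kd comes from binding curves fitted cluster by cluster, filtered, and summarised as a median. Those curves followed SNAP-549-labelled MS2 coat protein from 0.7 or 1.5 nM, doubling to 3 µM, on Illumina sequencing-chip clusters where stalled E. coli RNA polymerase had transcribed the designs, without and then with constant ligand. The buffer was 100 mM Tris-HCl pH 7.5, 80 mM KCl, 4 mM MgCl2, BSA, DTT, yeast tRNA and Tween-20, and green signal was normalised to red-channel RNA signal and control-cluster median Fmax.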

[3] abbreviates: designed as: OFF switch for flavin mononucleotide, no ligand.
Where [4] appears, read: ligand present: flavin mononucleotide, designed as: OFF switch for flavin mononucleotide.
Where [5] appears, read: designed as: ON switch for flavin mononucleotide, no ligand.
[6] abbreviates: ligand present: flavin mononucleotide, designed as: ON switch for flavin mononucleotide.

As usually defined, the apparent Kd is a dissociation constant that holds for the conditions of the assay. Turning to “AGUCACAUGAGGAUCACCCAUGUGCCAGAACGAGGACCGGUACGGCCGCCACUCGAGGCGUCCGUCGACAAUAAUGUGAACUGCA”, the “apparent Kd” value in data set [1] (designed as: ON switch for tryptophan, no ligand) amounted to 10.7 nM; in data set [1] (ligand present: tryptophan, designed as: ON switch for tryptophan), 12.1 nM.

Consider “UCCCGCUGCACAGGAUAUUGGAAAAUACAUGAGGAUCACCCAUGUGCUUAUAUGAGGUCUGCCUCCAAGAAGGGUGAGAUAAUC”, for which the results for the “apparent Kd” value in data set [1] (setting [3]) and in data set [1] (setting [4]) were 113 nM and 89.6 nM, respectively. Turning to “AAACGGUAAGGAUAUCCACCAGGAUUGGAGCCACCUAAUUCGGAGAAGGUACAUGAGGAUCACCCAUGUCGGGU”, the “apparent Kd” value in data set [1] (setting [3]) came to 146 nM; in data set [1] (setting [4]), 124 nM. For “UGAGUUUACUGAGGAUAUUCGGGUCCGACGACAUGAGGAUCACCCAUGUUAGUAAUGCUGCAAGGGAAGAAGGCAGAAAGAACU”, in that order: 13.7 nM and 10.7 nM. In the case of “UCCCAGUAACAUGAGGAUCACCCAUGUUGGAGUGUGCCUGCUCAGGAUAUUCGCGGCAUAAAAGUGAAGAAGGGAGCUCAAACG”, the “apparent Kd” value is 13.1 nM in data set [1] (setting [3]) and 11.3 nM in data set [1] (setting [4]).

Regarding “CCGGCAACGUAAGGAUAUGAUUCGCGUCUUGACAUGAGGAUCACCCAUGUAACUGUCGAAAUGGCUCAGAAGGUACCAGUGCCC”, the “apparent Kd” value was found to be 26.6 nM in data set [1] (setting [5]) and 17.9 nM in data set [1] (setting [6]). The matching figures for “GCAGAUACCAUGAGUCGACAUGAGGAUCACCCAUGUACUCCCAGAAGGAUGUACUUUGUUCAAGCAUAGGAUAUGGGCCGAACC”: 114 nM and 56 nM.

On to “GGAUGAAGGAAGGAUAUUACGCAGCAACGACCGUAAGAAGGUCCAACAUGAGGAUCACCCAUGUGGUGCUUACU”, for which the “apparent Kd” value in data set [1] (setting [3]) worked out at 33.2 nM; in data set [1] (setting [4]), 159 nM.

For the sequence “GACCUGUUAGGAUAUCGAAGGAGUCAAUACCAAGUGAGACACGAGAAGGAACAUGAGGAUCACCCAUGUGAACC”, the “apparent Kd” value in data set [1] (setting [3]) was 11.4 nM; in data set [1] (setting [4]) it was 15.7 nM. Take “AUCGGCAGAAAAGAUACCAGAGUAAUACACAACAUGAGGAUCACCCAUGUACGGACAAUCCUCCCUUGGCAGCUUGUAACAGUAU”: the “apparent Kd” value in data set [1] (designed as: ON switch for theophylline, no ligand) was 47.8 nM; in data set [1] (ligand present: theophylline, designed as: ON switch for theophylline), 26.9 nM. On to “AGGCCCUCACAUGAGGAUCACCCAUGUACGUACGCAGGUGGAAGAAGGCCGGUACAACCUAAUCCGGAGGAUAUUCGAAUUAAC”, for which the entries for the “apparent Kd” value in data set [1] (setting [3]) and in data set [1] (setting [4]) were 372 nM and 199 nM, respectively. The matching figures for “CCGUUCGCCGAGAAGGGACAGGACUUAAUAGCGUCAGGAUAUCGCGGACCGUGAUUCUAUGACAUGAGGAUCACCCAUGUGCUU”: 34.7 nM and 11.7 nM. For the sequence “CUCACCUCGUGGAAGGAUAUACACUUUAGCACAUGAGGAUCACCCAUGUCCGCCGCAAAUCCUAGGUAGAAGGUCCGCAACAUUCG”, the “apparent Kd” value in data set [1] (setting [5]) was 23.5 nM; in data set [1] (setting [6]), 18 nM.

As for “CGAUCUGGCUAAGGAUAUCAAGUGCGCAUGGUUUGACAGCACAUGAGGAUCACCCAUGUAACGCAUGAGAAGGUAGGCACACAG”, the entries for the “apparent Kd” value in data set [1] (setting [3]) and in data set [1] (setting [4]) were 223 nM and 183 nM, respectively. For “CAAUGGGAACCAUAUGUUUACAUGAGGAUCACCCAUGUUACAUAGGAUAUCUCGGUUGGGUUCGUAGAGAAGGAUGUAGAGUAG”, the “apparent Kd” value in data set [1] (setting [3]) is 5.28 nM; in data set [1] (setting [4]) it was 5.3 nM. Turning to “GACGGACAUGAGGAUCACCCAUGUUCUGGCAGCGUAGGAUAUGAAGGGAUGAUUGUACGUUCAGAAGGACGACCUG”, the “apparent Kd” value in data set [1] (setting [5]) was determined as 10.3 nM; in data set [1] (setting [6]), 7.53 nM. Regarding “AAAAAACAUGAGGAUCACCCAUGUAAGGAUAUGACUUAAAUAAAGAAAGAAGAAAUAGUCAGAAGGUACAAAUA”, the “apparent Kd” value in data set [2] (setting [3]) stood at 45.3 nM; in data set [2] (setting [4]), 51.1 nM. For “AAUAACAGAGGAUAUACUAUUUUAUGUGUUUGUUGUUUUAAACAUGAGGAUCACCCAUGUAGAAGGCUGAUUGA”, in that order: 38.2 nM and 45.4 nM. For “AUCUCGUCAGGAUAUCCUAGUAAUUGUUUCAUAUUUACGAUGGAGAAGGGACAUGAGGAUCACCCAUGUUGGUC”, in that order: 64.4 nM and 144 nM. Take “AGCUGGUGACAGCAUCCAUCUUAACAUGAGGAUCACCCAUGUAGAAGGCUGUACGGUUACCGUACAGAGGAUAUACAUAGAUGG”: the “apparent Kd” value in data set [2] (setting [3]) was determined as 7.95 nM. As to “GGGUACAUCGGAGGAUAUCAUGUACAUACAUGAGGAUCACCCAUGUCGAUGGAGACAUCGGAGAUUGAGAAGGCCGAUGUACCG”, the “apparent Kd” value in data set [2] (setting [5]) is 230 nM; in data set [2] (setting [6]) it was 9.27 nM. As for “GCGUCAGAAUUAAUUGUGACAUACAGAAGGCAAUAUUAAGGUUAAGACAUGAGGAUCACCCAUGUUGAGGAUAUGUAGUGACGC”, the “apparent Kd” value in data set [2] (setting [3]) worked out at 8.9 nM; in data set [2] (setting [4]), 15.8 nM.

Take “GUGCGAGGCUAGGAUAUUGUGGGUUUUUGUCUGCGAGAAGGAGCCACAUGAGGAUCACCCAUGUGGUGUUGCUC”: the “apparent Kd” value in data set [2] (setting [3]) was 64.4 nM; in data set [2] (setting [4]), 294 nM.
